6 compounds from ChEMBL document CHEMBL1153167, “Gastroprotective flavonoid constituents from Oroxylum indicum Vent” (Bioorg Med Chem Lett, 2010) can be followed below.

Active and inactive are the calls of the source. The calls are words filed in the database; no cut-off is given here.

What all share (type): functional, organism-based
What all share (set-up): dose 25 mg/kg

Assay [1] relates to Rattus norvegicus. Description: Gastroprotective activity against ethanol-induced ulceritis in 48 hrs fasted Wistar rat at 25 mg/kg, po pretreated 1 hr before ethanol challenge followed by pylorus ligation measured after 4 hrs. A digest of the protocol:
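Rats fasted 48 h, six per group, were dosed orally. Ethanol was given intragastrically 1 h later. One hour after the ethanol, the pylorus was ligated under anesthesia. Animals were killed 4 h after ligation and ulcers were indexed. Read-out is % protection, mean ± SD.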

In assay [2] the test system is Rattus norvegicus. Description: Gastroprotective activity against cold restraint-induced ulceritis in Wistar rat at 25 mg/kg, po pretreated before cold restraination measured after 2 hrs. An outline of the steps: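 After the oral dose, rats (six per group) were restrained at 4 °C for 2 h. The stomach was then opened along the greater curvature and severity was scored as mean ulcer index. Read-out is % protection, mean ± SD.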

Assay [3] concerns Rattus norvegicus. Nature of the assay: Gastroprotective activity against aspirin-induced ulceritis in Wistar rat at 25 mg/kg, po pretreated 5 days before aspirin challenge measured after 24 hrs of fasting. A digest of the protocol: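 Rats, six per group, were dosed with test sample for five days, then given aspirin 200 mg/kg body weight suspended in 1% Tween-80. They were fasted 24 h and killed by cervical dislocation. Stomachs were opened along the greater curvature, washed with lukewarm saline and scored for ulcer index under a dissecting microscope. Read-out is % protection, mean ± SD.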

Assay [4] concerns Rattus norvegicus. Description: Gastroprotective activity against pylorus ligation-induced ulcer in 48 hrs fasted Wistar rat at 25 mg/kg rat pretreated 1 hr before pylorus ligation measured after 4 hrs. An outline of the steps:
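Rats fasted 48 h, six per group, were dosed as a 1% Tween-80 suspension at 1 mL per rat. After 1 h the pylorus was ligated under anesthesia. Animals were killed 4 h after ligation for evaluation. Read-out is % protection, mean ± SD.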

Regarding `COc1c(O)cc2oc(-c3ccccc3)cc(=O)c2c1O`, the result in the assay with Rattus norvegicus [1], in the assay on Rattus norvegicus [2], with Rattus norvegicus [3] and with Rattus norvegicus [4] was Active.

`COc1ccc(-c2cc(=O)c3c(O)cc(OC)cc3o2)cc1`: the outcome with Rattus norvegicus [1], in the assay on Rattus norvegicus [2], in the assay on Rattus norvegicus [3] and in the assay with Rattus norvegicus [4] was inactive.

Regarding `COc1cc(O)c2c(=O)cc(-c3ccccc3)oc2c1`, the outcome with Rattus norvegicus [1], in the assay on Rattus norvegicus [2], in the assay with Rattus norvegicus [3] and with Rattus norvegicus [4] was inactive.

With `COc1cc(O)c2c(=O)cc(-c3c(OC)cccc3O[C@H]3O[C@@H](CO)[C@H](O)[C@@H](O)[C@@H]3O)oc2c1`, the outcome with Rattus norvegicus [1], with Rattus norvegicus [2], in the assay on Rattus norvegicus [3] and in the assay with Rattus norvegicus [4] was inactive.

Consider `O=c1cc(-c2ccccc2)oc2cc(O)cc(O)c12`, for which the result in the assay on Rattus norvegicus [1], in the assay on Rattus norvegicus [2], in the assay with Rattus norvegicus [3] and in the assay on Rattus norvegicus [4] was Active.

As for `COc1c(O)cc2c(c1O)C(=O)C[C@@H](c1ccccc1)O2`, the result in the assay on Rattus norvegicus [1], in the assay with Rattus norvegicus [2], in the assay with Rattus norvegicus [3] and in the assay with Rattus norvegicus [4] was Active.
